ChEMBL document CHEMBL1152506, “Characterization and synthetic application of a novel beta1,3-galactosyltransferase from Escherichia coli O55:H7” (Bioorg Med Chem, 2009)
One block for each molecule: values may come before it. Calls of active or inactive are those of the source. No cut-off for these calls is given here.

Columns and labels:
[1] = target: T1, Putative glycosyltransferase (Escherichia coli O55:H7) (UniProt B1B4J9); test: Activity of Escherichia coli O55:H7 glycosyltransferase WbgO relative to GlcNAc
T1 sequence (whole entry): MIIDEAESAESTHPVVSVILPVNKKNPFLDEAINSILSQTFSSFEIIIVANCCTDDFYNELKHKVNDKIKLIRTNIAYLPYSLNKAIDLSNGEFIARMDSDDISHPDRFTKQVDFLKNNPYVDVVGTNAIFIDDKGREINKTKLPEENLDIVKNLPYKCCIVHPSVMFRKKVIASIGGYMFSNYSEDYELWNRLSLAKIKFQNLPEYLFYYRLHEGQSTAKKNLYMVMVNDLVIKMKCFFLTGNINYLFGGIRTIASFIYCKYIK
Method in brief: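 GST-fused WbgO made in E. coli BL21(DE3) and purified on glutathione resin. Assayed in 50 µL of 50 mM HEPES pH 7.0 with 5 mM MnCl2, 0.3 mM UDP-Gal plus UDP-[6-3H]Gal (10,000 cpm), 2 mM acceptor and 4 µg enzyme, 37 °C for 1 h. Control omitted the acceptor. Incorporated 3H was read by liquid scintillation counting and expressed relative to GlcNAc.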

[2] = target: T1, Putative glycosyltransferase (Escherichia coli O55:H7); test: Activity of Escherichia coli O55:H7 glycosyltransferase WbgO
Method in brief: (§1)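 Apparent kinetics for purified GST-WbgO, using the radioactive UDP-[6-3H]Gal transfer assay with scintillation counting. The acceptor (GlcNAc, GalNAc or lacto-N-triose) was varied at 0.1, 0.2, 0.5, 1 and 2 mM with UDP-Gal fixed at 1 mM. UDP-Gal was varied at 0.1–2 mM with 20 mM GlcNAc. Base buffer was HEPES pH 7.0 with 5 mM MnCl2.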

[3] = substrate: CC(=O)N[C@@H]1[C@@H](O)[C@@H](O)[C@@H](CO)O[C@H]1O; test: (§2) Activity of Escherichia coli O55:H7 glycosyltransferase WbgO by Lineweaver-Burke analysis; method in brief: as §1
[4] = substrate: CC(=O)N[C@@H]1[C@@H](O)[C@H](O)[C@@H](CO)O[C@H]1O; test: as §2; method in brief: as §1
[5] = substrate: CC(=O)N[C@H]1[C@H](O[C@H]2[C@@H](O)[C@@H](CO)O[C@@H](O[C@H]3[C@H](O)[C@@H](O)[C@H](O)O[C@@H]3CO)[C@@H]2O)O[C@H](CO)[C@@H](O)[C@@H]1O[C@@H]1O[C@H](CO)[C@H](O)[C@H](O)[C@H]1O; test: as §2; method in brief: as §1
[6] = substrate: CC(=O)N[C@@H]1[C@@H](O)[C@@H](O)[C@@H](CO)O[C@H]1O; test: (§3) Ratio of Kcat to Km for Escherichia coli O55:H7 glycosyltransferase WbgO by Lineweaver-Burke analysis; method in brief: as §1
[7] = substrate: CC(=O)N[C@@H]1[C@@H](O)[C@H](O)[C@@H](CO)O[C@H]1O; test: as §3; method in brief: as §1
[8] = substrate: CC(=O)N[C@H]1[C@H](O[C@H]2[C@@H](O)[C@@H](CO)O[C@@H](O[C@H]3[C@H](O)[C@@H](O)[C@H](O)O[C@@H]3CO)[C@@H]2O)O[C@H](CO)[C@@H](O)[C@@H]1O[C@@H]1O[C@H](CO)[C@H](O)[C@H](O)[C@H]1O; test: as §3; method in brief: as §1

Activity [1]: 73%
Molecule: CC(=O)N[C@H]1[C@H](Oc2ccc([N+](=O)[O-])cc2)O[C@H](CO)[C@@H](O)[C@@H]1O

Activity [1]: 43% | Activity [2]: Active
Molecule: CC(=O)N[C@@H]1[C@@H](O)[C@@H](O)[C@@H](CO)O[C@H]1O

Activity [1]: 16%
Molecule: CC(=O)N[C@H]1[C@H](O[C@H]2[C@@H](O)[C@@H](CO)O[C@@H](O[C@H]3[C@H](O)[C@@H](O)[C@H](O)O[C@@H]3CO)[C@@H]2O)O[C@H](CO)[C@H](O)[C@@H]1O

Activity [1]: 100% | Activity [2]: Active
Molecule: CC(=O)N[C@@H]1[C@@H](O)[C@H](O)[C@@H](CO)O[C@H]1O

B1: Putative glycosyltransferase (Escherichia coli O55:H7), B1B4J9 (protein)
chain: MIIDEAESAESTHPVVSVILPVNKKNPFLDEAINSILSQTFSSFEIIIVANCCTDDFYNELKHKVNDKIKLIRTNIAYLPYSLNKAIDLSNGEFIARMDSDDISHPDRFTKQVDFLKNNPYVDVVGTNAIFIDDKGREINKTKLPEENLDIVKNLPYKCCIVHPSVMFRKKVIASIGGYMFSNYSEDYELWNRLSLAKIKFQNLPEYLFYYRLHEGQSTAKKNLYMVMVNDLVIKMKCFFLTGNINYLFGGIRTIASFIYCKYIK
Km [3]: 327 µM | Vmax [3]: 120 pmol/min | kcat [3]: 1.71 min⁻¹ | Km [4]: 323 µM | Vmax [4]: 179 pmol/min | kcat [4]: 2.55 min⁻¹ | Km [5]: 55 µM | Vmax [5]: 176 pmol/min | kcat [5]: 2.5 min⁻¹ | kcat/Km [6]: 5.23 mM⁻¹ min⁻¹ | kcat/Km [7]: 7.89 mM⁻¹ min⁻¹ | kcat/Km [8]: 16.7 mM⁻¹ min⁻¹
